The values below come from ChEMBL document CHEMBL3774379, “Synthesis and biological evaluation of quinoline derivatives as potential anti-prostate cancer agents and Pim-1 kinase inhibitors” (Bioorg Med Chem, 2016).

As a reminder, the GI50 is the concentration giving 50% growth inhibition. A word on the IC50: it is the concentration that inhibits the measured activity by half. Higher therefore signals lower potency.

Assay [1] can be described thus: Antiproliferative activity against human PC3 cells after 96 hrs by MTT assay. Conditions: PC-3, 96 h. In kind it is functional. A digest of the protocol:
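PC-3 cells grown in RPMI1640 with 10% heat-inactivated FBS; seeded 2×10³ cells/well, 24 h at 37°C, 5% CO₂, then compound at various concentrations for 96 h. MTT (2 mg/mL) added for 4 h, formazan dissolved in DMSO, absorbance 570 nm. GI₅₀ from inhibition ratios versus untreated cells; three independent experiments, mean reported.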
A general note: Tetrazolium assays rely on reduction of a dye to a coloured formazan, in cell work by metabolically active cells.

The target of assay [2] is T1, Serine/threonine-protein kinase pim-1 (Homo sapiens, UniProt P11309). Kind of assay: Inhibition of Pim1 kinase (unknown origin) using substrate S3 after 50 mins by HTRF assay. For orientation: Time-resolved FRET reads energy transfer from a long-lived donor to a nearby acceptor.
Target sequence in this assay (P11309 whole entry): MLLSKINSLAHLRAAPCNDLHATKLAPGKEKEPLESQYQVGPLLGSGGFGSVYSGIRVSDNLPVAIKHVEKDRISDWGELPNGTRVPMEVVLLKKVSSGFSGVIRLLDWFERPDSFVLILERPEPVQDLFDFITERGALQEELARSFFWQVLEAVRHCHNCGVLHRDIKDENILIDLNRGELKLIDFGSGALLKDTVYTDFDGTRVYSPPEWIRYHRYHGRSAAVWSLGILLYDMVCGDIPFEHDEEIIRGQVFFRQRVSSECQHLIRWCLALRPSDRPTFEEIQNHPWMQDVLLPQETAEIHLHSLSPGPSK
Assay [3] concerns the target T1, Serine/threonine-protein kinase pim-1. As to the kind of experiment: Inhibition of Pim1 kinase in human PC3 cells assessed as decrease in BAD phosphorylation level at 8 to 16 uM after 24 hrs by Western blot analysis. The assay is classed as cell-based. The conditions noted are these: PC-3. (In general: Immunoblotting shows a protein as a band on a membrane.)
Target sequence in this assay (P11309 whole entry, looked up): as the sequence (P11309 whole entry) above
Assay [4] has the same target. As to the kind of experiment: Inhibition of Pim1 kinase in human PC3 cells assessed as increase in p21 level at 8 to 16 uM after 24 hrs by Western blot analysis. The assay is classed as cell-based. The conditions noted are these: PC-3.
Target sequence in this assay (P11309 whole entry, looked up): as the sequence (P11309 whole entry) above
The target is the same in assay [5]. Kind of assay: Inhibition of Pim1 kinase in human PC3 cells assessed as increase in p27 level at 8 to 16 uM after 24 hrs by Western blot analysis. In kind it is cell-based. The conditions noted are these: PC-3.
Target sequence in this assay (P11309 whole entry, looked up): as the sequence (P11309 whole entry) above
For assay [6], the system named is PC-3. As to the kind of experiment: Induction of ERK phosphorylation in human PC3 cells at 8 to 16 uM after 24 hrs by Western blot analysis. The assay is classed as cell-based.
The nature of assay [7]: Cell cycle arrest in human PC3 cells assessed as cell accumulation at sub-G1 phase at 8 uM after 48 hrs by Propidium Iodide staining based flow cytometric analysis (reference value: 2.5%). In kind it is functional. The conditions noted are these: PC-3. In short, it runs like this: (§1)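 PC-3 cells in six-well plates treated 0, 8, 12 or 16 μM for 24 or 48 h. Floating and adherent cells pooled, PBS-washed, fixed in ice-cold 70% ethanol at -20°C overnight, treated with 1 mg/mL RNase at 37°C for 30 min, stained with PI at 50 μg/mL final. DNA content read by flow cytometry, excitation 488 nm, emission 625 nm.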

Assay [8] is described as follows: Cell cycle arrest in human PC3 cells assessed as cell accumulation at G0/G1 phase at 8 uM after 48 hrs by Propidium Iodide staining based flow cytometric analysis (reference value: 57.9%). In kind it is functional. Conditions: PC-3. A digest of the protocol:
as §1

Assay [9] in a line: Cell cycle arrest in human PC3 cells assessed as cell accumulation at G2/M phase at 8 uM after 48 hrs by Propidium Iodide staining based flow cytometric analysis (reference value: 32.4%). The assay is classed as functional. The conditions noted are these: PC-3. In short, it runs like this:
as §1

The nature of assay [10]: Cell cycle arrest in human PC3 cells assessed as cell accumulation at sub-G1 phase at 12 uM after 48 hrs by Propidium Iodide staining based flow cytometric analysis (reference value: 2.5%). The assay is classed as functional. Conditions: PC-3. In short, it runs like this: as §1
Assay [11] can be described thus: Cell cycle arrest in human PC3 cells assessed as cell accumulation at G0/G1 phase at 12 uM after 48 hrs by Propidium Iodide staining based flow cytometric analysis (reference value: 57.9%). The conditions noted are these: PC-3. In kind it is functional. In short, it runs like this: as §1
Assay [12] can be described thus: Cell cycle arrest in human PC3 cells assessed as cell accumulation at G2/M phase at 12 uM after 48 hrs by Propidium Iodide staining based flow cytometric analysis (reference value: 32.4%). The assay is classed as functional. The conditions noted are these: PC-3. A digest of the protocol:
as §1

Assay [13] can be described thus: Cell cycle arrest in human PC3 cells assessed as cell accumulation at sub-G1 phase at 16 uM after 48 hrs by Propidium Iodide staining based flow cytometric analysis (reference value: 2.5%). The assay is classed as functional. Conditions: PC-3. In short, it runs like this:
as §1

Assay [14] in a line: Cell cycle arrest in human PC3 cells assessed as cell accumulation at G0/G1 phase at 16 uM after 48 hrs by Propidium Iodide staining based flow cytometric analysis (reference value: 57.9%). The assay is classed as functional. The conditions noted are these: PC-3. In short, it runs like this: as §1
Assay [15] can be described thus: Cell cycle arrest in human PC3 cells assessed as cell accumulation at G2/M phase at 16 uM after 48 hrs by Propidium Iodide staining based flow cytometric analysis (reference value: 32.4%). The assay is classed as functional. Conditions: PC-3. In short, it runs like this:
as §1

The nature of assay [16]: Cell cycle arrest in human PC3 cells assessed as cell accumulation at sub-G1 phase at 8 uM after 24 hrs by Propidium Iodide staining based flow cytometric analysis (reference value: 1.7%). In kind it is functional. Conditions: PC-3. A digest of the protocol: as §1
A short description of assay [17]: Cell cycle arrest in human PC3 cells assessed as cell accumulation at G0/G1 phase at 8 uM after 24 hrs by Propidium Iodide staining based flow cytometric analysis (reference value: 57.1%). The assay is classed as functional. The conditions noted are these: PC-3. A digest of the protocol:
as §1

Assay [18] can be described thus: Cell cycle arrest in human PC3 cells assessed as cell accumulation at G2/M phase at 8 uM after 24 hrs by Propidium Iodide staining based flow cytometric analysis (reference value: 32%). The assay is classed as functional. The conditions noted are these: PC-3. A digest of the protocol:
as §1

Assay [19] in a line: Cell cycle arrest in human PC3 cells assessed as cell accumulation at sub-G1 phase at 12 uM after 24 hrs by Propidium Iodide staining based flow cytometric analysis (reference value: 1.7%). The assay is classed as functional. The conditions noted are these: PC-3. In short, it runs like this: as §1
Assay [20] in a line: Cell cycle arrest in human PC3 cells assessed as cell accumulation at G0/G1 phase at 12 uM after 24 hrs by Propidium Iodide staining based flow cytometric analysis (reference value: 57.1%). In kind it is functional. Conditions: PC-3. A digest of the protocol: as §1
Assay [21] is described as follows: Cell cycle arrest in human PC3 cells assessed as cell accumulation at G2/M phase at 12 uM after 24 hrs by Propidium Iodide staining based flow cytometric analysis (reference value: 32%). The assay is classed as functional. Conditions: PC-3. In short, it runs like this:
as §1

The nature of assay [22]: Cell cycle arrest in human PC3 cells assessed as cell accumulation at sub-G1 phase at 16 uM after 24 hrs by Propidium Iodide staining based flow cytometric analysis (reference value: 1.7%). The assay is classed as functional. Conditions: PC-3. A digest of the protocol:
as §1

Assay [23] can be described thus: Cell cycle arrest in human PC3 cells assessed as cell accumulation at G0/G1 phase at 16 uM after 24 hrs by Propidium Iodide staining based flow cytometric analysis (reference value: 57.1%). In kind it is functional. Conditions: PC-3. In short, it runs like this:
as §1

Assay [24] is described as follows: Cell cycle arrest in human PC3 cells assessed as cell accumulation at G2/M phase at 16 uM after 24 hrs by Propidium Iodide staining based flow cytometric analysis (reference value: 32%). The assay is classed as functional. Conditions: PC-3. In short, it runs like this: as §1
In assay [25] the target is T1, Serine/threonine-protein kinase pim-1. Kind of assay: Inhibition of Pim1 kinase in human PC3 cells assessed as decrease in c-Myc level at 8 to 16 uM after 24 hrs by Western blot analysis. In kind it is cell-based. The conditions noted are these: PC-3.
Target sequence in this assay (P11309 whole entry, looked up): as the sequence (P11309 whole entry) above
Assay [26] has the same target. Kind of assay: Inhibition of Pim1 kinase in human PC3 cells assessed as decrease in 4E-BP1 phosphorylation level at 8 to 16 uM after 24 hrs by Western blot analysis. In kind it is cell-based. The conditions noted are these: PC-3.
Target sequence in this assay (P11309 whole entry, looked up): as the sequence (P11309 whole entry) above

Calls of active or inactive are those of the source. The rule behind the calls is not given here. A value given as a limit tells only on which side of the number the result lay.

As for `Oc1ccc(Br)c2ccc(Oc3ccccn3)nc12`, the GI50 in [1] is > 30 µM.
Still for that read-out and setting: with `COc1cccc2ccc(Nc3cc(Cl)ccn3)nc12` the figure was 11.8 µM; with `Cc1ccnc(Nc2ccc3c(Cl)ccc(O)c3n2)c1`, 10.2 µM.
Same read-out and setting: with `COc1ccc(Cl)c2ccc(Nc3ccccn3)nc12` the figure was 29.2 µM; with `Oc1ccc(Cl)c2ccc(Sc3ccccn3)nc12`, 10.2 µM.
Take `Cc1ccnc(Nc2ccc3cccc(O)c3n2)c1`: the GI50 in assay [1] was determined as 5.84 µM.
Turning to `COc1cccc2ccc(Nc3ccccn3)nc12`, growth in [1] was halved (GI50) at 7.47 µM. The GI50 values of the last two molecules are within 1.5-fold of each other.
In turn, `Oc1cccc2ccc(Nc3ccccn3)nc12` gave a GI50 in assay [1] of 2.6 µM. Against the preceding molecule, the GI50 is about 2.9-fold lower.
On the same count and under the same terms, with `Cc1ccnc(Nc2ccc3ccccc3n2)c1` the figure was 26.7 µM; with `Oc1ccc(Cl)c2ccc(Nc3cc(Cl)ccn3)nc12`, 25.5 µM.
On the same count and under the same terms, with `Oc1cccc2ccc(Oc3ccccn3)nc12` the figure was > 30 µM; with `Oc1cccc2ccc(Nc3cc(Cl)ccn3)nc12`, 2.81 µM.
Molecule `CN1CCC(CNc2ccc3ncc(-c4cccc(OC(F)(F)F)c4)n3n2)CC1` [SGI-1776] came in with a GI50 in assay [1] of 4.86 µM.
Still for that read-out and setting: the result for `Oc1ccc(Cl)c2ccc(Oc3ccccn3)nc12` reads > 30 µM.
Still for that read-out and setting: the result for `COc1ccc(Cl)c2ccc(Nc3cc(Cl)ccn3)nc12` reads > 30 µM.
On to `c1ccc(Nc2ccc3ccccc3n2)nc1`, for which the IC50 in assay [2] is > 10 µM. In [1], the GI50 is > 30 µM.
On to `Oc1ccc(Cl)c2ccc(Nc3ccccn3)nc12`, for which the inhibition entry in [3], in assay [4], in [5] and in [26] was “Dose-dependent effect” each time. This molecule also returned an IC50 in assay [2] of 0.75 µM. In assay [6], the result was Active. Moreover, the Activity in assay [7] was 13.1%; in assay [8], 52.9%; in assay [9], 25%; in assay [10], 27.7%; in assay [11] it was 44.4%; in [12], 20%. The Activity came out at 52.6% in assay [13]; 31% in assay [14]; 11% in assay [15]; 2.9% in assay [16]; 65.2% in assay [17]; 19.3% in assay [18]. Further, the Activity in [19] amounted to 10.4%; in assay [20], 64.5%; in assay [21] it was 17.3%; in assay [22], 31.5%; in assay [23], 48.1%; in assay [24], 13.9%. For the same molecule, in assay [25], the Activity result was “Dose-dependent effect”. The concentration for 50% growth inhibition (GI50) in [1] came to 1.29 µM.
With `COc1ccc(Cl)c2ccc(Nc3cc(C)ccn3)nc12`, in assay [1], the concentration for 50% growth inhibition (GI50) is > 30 µM.
Take `Oc1cccc2ccc(Sc3ccccn3)nc12`: the IC50 in [2] was > 10 µM. In assay [1], this molecule came in with a GI50 of 20.9 µM.
Consider `COc1cccc2ccc(Nc3cc(C)ccn3)nc12`, for which it took 3.82 µM to inhibit growth in assay [1] by half (GI50). This counts as single-digit micromolar.
Turning to `Oc1ccc(Br)c2ccc(Sc3ccccn3)nc12`, it took 10.2 µM to inhibit growth in assay [1] by half (GI50).
On the same count and under the same terms, with `Clc1ccnc(Nc2ccc3ccccc3n2)c1` the figure was > 30 µM.
